This passage reports inhibition and fold change (FC) results from ChEMBL document CHEMBL5653631, “A Potent and Selective ULK1 Inhibitor Suppresses Autophagy and Sensitizes Cancer Cells to Nutrient Stress” (iScience, 2018).

For assay [1], the target named is T1, Eukaryotic elongation factor 2 kinase (Homo sapiens) (UniProt O00418).
T1 sequence (whole entry): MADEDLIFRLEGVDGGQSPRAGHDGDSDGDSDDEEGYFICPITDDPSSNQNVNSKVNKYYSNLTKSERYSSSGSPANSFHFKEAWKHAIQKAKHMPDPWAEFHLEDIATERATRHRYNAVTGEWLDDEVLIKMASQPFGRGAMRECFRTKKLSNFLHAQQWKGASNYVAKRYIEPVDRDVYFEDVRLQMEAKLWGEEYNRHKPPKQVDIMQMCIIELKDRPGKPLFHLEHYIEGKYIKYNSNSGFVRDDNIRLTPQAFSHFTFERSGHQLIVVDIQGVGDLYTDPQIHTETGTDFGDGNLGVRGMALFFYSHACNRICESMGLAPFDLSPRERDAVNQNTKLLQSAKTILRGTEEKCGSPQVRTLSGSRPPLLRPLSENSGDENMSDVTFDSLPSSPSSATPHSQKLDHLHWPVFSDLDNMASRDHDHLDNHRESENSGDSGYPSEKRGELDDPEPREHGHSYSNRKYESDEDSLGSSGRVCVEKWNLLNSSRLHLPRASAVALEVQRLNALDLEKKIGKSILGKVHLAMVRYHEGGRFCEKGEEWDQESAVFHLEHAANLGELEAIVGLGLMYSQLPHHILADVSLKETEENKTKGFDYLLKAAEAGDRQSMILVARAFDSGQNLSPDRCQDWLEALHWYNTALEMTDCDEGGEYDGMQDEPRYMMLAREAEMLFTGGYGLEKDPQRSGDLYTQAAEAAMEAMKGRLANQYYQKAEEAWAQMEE
Briefly: Inhibition of human recombinant eEF2K at 40 nM in presence of ATP by radiometric assay relative to control.

The target in assay [2] is Serine-protein kinase ATM (Homo sapiens) (UniProt Q13315). Description: Inhibition of human recombinant ATM at 40 nM in presence of ATP by radiometric assay relative to control. Put shortly:
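Panel of 327 recombinant human kinases, each assayed in vitro by radiometric activity assay in duplicate at a single inhibitor concentration per compound, chosen with reference to its ULK1 inhibition. Activity remaining was expressed as percent of vehicle control, and percent inhibition was calculated as 100 minus percent activity remaining.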

The target in assay [3] is Cyclin-dependent kinase-like 1 (Homo sapiens) (UniProt Q00532). Description: Inhibition of human recombinant CDKL1 at 500 nM related to control ULK1.
Chain of Cyclin-dependent kinase-like 1 (Homo sapiens) (Q00532 whole entry): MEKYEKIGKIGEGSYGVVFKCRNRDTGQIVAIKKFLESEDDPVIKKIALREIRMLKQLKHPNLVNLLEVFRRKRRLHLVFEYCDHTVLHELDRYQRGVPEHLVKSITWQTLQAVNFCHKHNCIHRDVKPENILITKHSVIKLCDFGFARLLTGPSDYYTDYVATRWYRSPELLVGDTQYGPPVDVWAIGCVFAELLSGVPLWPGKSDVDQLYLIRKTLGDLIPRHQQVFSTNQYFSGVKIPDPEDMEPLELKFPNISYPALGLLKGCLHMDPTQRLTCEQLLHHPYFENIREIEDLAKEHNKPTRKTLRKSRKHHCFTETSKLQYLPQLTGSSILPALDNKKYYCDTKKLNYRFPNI
Assay [4] concerns the target Myosin light chain kinase 2, skeletal/cardiac muscle (Homo sapiens) (UniProt Q9H1R3). Briefly: Inhibition of human recombinant skMLCK at 500 nM in presence of ATP by radiometric assay relative to control.
The target of assay [5] is T2, Ephrin type-A receptor 8 (Homo sapiens) (UniProt P29322).
T2 sequence (whole entry): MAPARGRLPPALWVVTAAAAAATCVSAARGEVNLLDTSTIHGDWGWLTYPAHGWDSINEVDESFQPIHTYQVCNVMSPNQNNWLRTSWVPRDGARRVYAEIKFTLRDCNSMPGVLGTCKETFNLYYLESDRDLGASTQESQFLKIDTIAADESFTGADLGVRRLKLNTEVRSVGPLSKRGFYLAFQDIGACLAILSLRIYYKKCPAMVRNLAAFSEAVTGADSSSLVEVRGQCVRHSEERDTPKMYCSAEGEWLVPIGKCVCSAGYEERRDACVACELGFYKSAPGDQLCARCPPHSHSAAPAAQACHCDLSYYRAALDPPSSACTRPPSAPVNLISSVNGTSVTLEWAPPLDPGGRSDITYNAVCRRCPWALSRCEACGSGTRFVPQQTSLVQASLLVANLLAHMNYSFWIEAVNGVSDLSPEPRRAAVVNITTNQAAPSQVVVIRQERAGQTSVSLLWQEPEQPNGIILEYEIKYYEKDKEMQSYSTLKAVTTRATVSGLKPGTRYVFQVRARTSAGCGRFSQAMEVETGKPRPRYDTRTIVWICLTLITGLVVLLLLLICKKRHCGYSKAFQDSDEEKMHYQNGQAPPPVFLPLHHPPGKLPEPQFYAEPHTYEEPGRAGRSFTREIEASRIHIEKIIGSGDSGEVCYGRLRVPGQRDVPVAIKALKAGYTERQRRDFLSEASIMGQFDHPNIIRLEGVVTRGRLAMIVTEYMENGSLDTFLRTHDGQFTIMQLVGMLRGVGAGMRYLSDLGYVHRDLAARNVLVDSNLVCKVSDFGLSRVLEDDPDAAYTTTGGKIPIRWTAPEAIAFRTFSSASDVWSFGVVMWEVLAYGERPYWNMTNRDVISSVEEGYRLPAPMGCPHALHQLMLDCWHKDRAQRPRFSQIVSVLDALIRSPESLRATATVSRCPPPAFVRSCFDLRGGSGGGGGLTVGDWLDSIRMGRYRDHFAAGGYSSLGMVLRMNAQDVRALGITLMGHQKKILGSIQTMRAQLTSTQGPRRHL
Description: Inhibition of human recombinant EphA8 at 500 nM related to control ULK1.

Assay [6] deals with Serine/threonine-protein kinase mTOR (Homo sapiens) (UniProt P42345). Description: Inhibition of human recombinant FRAP at 500 nM in presence of ATP by radiometric assay relative to control.
The target in assay [7] is T3, Serine/threonine-protein kinase Sgk2 (Homo sapiens) (UniProt Q9HBY8).
T3 sequence (whole entry): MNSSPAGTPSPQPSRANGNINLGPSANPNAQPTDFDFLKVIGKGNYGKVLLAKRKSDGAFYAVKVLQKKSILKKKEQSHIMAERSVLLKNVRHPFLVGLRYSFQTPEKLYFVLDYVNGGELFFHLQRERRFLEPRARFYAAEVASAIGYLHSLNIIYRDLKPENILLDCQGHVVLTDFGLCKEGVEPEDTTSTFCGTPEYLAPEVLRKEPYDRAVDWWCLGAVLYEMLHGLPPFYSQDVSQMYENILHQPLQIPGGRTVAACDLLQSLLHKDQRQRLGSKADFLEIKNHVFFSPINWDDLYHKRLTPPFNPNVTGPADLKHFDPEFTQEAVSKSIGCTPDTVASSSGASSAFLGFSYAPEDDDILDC
Briefly: Inhibition of human recombinant SGK2 at 500 nM in presence of ATP by radiometric assay relative to control.

The target in assay [8] is Serine/threonine-protein kinase MRCK beta (Homo sapiens) (UniProt Q9Y5S2). Description: Inhibition of human recombinant MRCKb at 15 nM related to control ULK1.
Chain of Serine/threonine-protein kinase MRCK beta (Homo sapiens) (Q9Y5S2 whole entry): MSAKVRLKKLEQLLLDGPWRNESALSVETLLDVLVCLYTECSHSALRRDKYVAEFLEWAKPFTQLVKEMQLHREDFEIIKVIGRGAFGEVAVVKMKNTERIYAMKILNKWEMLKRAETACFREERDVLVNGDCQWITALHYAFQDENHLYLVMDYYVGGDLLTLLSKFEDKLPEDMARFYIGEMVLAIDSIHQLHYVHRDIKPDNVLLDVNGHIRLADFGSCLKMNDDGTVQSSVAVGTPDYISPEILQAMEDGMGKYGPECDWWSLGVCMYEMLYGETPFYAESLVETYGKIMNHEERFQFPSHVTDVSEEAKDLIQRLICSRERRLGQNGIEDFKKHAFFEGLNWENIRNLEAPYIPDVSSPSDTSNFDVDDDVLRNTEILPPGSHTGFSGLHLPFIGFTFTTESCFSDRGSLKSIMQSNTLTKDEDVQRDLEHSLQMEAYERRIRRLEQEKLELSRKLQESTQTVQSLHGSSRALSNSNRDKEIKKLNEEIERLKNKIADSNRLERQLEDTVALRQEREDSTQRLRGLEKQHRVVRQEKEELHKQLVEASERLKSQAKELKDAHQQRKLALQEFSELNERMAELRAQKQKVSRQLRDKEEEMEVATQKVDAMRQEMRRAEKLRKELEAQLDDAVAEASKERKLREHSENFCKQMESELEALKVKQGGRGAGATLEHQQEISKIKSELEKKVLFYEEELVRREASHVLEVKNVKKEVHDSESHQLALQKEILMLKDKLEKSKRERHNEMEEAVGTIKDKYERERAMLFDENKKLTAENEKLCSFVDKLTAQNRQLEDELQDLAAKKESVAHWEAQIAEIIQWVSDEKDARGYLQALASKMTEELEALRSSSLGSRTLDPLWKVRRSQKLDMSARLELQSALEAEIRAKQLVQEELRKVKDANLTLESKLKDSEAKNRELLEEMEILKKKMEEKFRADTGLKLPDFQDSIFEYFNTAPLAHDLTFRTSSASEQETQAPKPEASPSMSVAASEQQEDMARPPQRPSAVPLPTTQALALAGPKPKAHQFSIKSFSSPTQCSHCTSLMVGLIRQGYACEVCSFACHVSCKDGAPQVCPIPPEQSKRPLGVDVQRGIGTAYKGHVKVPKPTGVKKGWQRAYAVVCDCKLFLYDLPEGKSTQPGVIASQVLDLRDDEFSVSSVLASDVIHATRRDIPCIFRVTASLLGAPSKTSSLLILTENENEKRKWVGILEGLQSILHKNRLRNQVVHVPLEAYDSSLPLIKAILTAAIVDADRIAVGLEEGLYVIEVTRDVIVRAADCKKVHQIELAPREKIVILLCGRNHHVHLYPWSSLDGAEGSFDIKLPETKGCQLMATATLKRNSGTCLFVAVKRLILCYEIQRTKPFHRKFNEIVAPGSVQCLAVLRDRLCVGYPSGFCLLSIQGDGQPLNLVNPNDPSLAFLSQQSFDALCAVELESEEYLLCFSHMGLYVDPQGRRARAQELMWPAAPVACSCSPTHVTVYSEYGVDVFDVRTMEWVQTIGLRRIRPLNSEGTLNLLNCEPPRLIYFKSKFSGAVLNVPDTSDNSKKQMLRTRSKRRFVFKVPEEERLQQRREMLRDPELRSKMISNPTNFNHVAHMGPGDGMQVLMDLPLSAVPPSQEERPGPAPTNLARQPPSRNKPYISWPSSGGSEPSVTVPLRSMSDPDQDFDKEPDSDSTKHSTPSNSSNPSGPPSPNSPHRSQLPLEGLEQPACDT
Assay [9] addresses T1, Eukaryotic elongation factor 2 kinase (Homo sapiens). Briefly: Inhibition of human recombinant eEF2K at 15 nM related to control ULK1.
Assay [10] deals with Serine/threonine-protein kinase PAK 4 (Homo sapiens) (UniProt O96013). Description: Inhibition of human recombinant PAK4 at 15 nM related to control ULK1.

Chain of Serine-protein kinase ATM (Homo sapiens) (Q13315 whole entry): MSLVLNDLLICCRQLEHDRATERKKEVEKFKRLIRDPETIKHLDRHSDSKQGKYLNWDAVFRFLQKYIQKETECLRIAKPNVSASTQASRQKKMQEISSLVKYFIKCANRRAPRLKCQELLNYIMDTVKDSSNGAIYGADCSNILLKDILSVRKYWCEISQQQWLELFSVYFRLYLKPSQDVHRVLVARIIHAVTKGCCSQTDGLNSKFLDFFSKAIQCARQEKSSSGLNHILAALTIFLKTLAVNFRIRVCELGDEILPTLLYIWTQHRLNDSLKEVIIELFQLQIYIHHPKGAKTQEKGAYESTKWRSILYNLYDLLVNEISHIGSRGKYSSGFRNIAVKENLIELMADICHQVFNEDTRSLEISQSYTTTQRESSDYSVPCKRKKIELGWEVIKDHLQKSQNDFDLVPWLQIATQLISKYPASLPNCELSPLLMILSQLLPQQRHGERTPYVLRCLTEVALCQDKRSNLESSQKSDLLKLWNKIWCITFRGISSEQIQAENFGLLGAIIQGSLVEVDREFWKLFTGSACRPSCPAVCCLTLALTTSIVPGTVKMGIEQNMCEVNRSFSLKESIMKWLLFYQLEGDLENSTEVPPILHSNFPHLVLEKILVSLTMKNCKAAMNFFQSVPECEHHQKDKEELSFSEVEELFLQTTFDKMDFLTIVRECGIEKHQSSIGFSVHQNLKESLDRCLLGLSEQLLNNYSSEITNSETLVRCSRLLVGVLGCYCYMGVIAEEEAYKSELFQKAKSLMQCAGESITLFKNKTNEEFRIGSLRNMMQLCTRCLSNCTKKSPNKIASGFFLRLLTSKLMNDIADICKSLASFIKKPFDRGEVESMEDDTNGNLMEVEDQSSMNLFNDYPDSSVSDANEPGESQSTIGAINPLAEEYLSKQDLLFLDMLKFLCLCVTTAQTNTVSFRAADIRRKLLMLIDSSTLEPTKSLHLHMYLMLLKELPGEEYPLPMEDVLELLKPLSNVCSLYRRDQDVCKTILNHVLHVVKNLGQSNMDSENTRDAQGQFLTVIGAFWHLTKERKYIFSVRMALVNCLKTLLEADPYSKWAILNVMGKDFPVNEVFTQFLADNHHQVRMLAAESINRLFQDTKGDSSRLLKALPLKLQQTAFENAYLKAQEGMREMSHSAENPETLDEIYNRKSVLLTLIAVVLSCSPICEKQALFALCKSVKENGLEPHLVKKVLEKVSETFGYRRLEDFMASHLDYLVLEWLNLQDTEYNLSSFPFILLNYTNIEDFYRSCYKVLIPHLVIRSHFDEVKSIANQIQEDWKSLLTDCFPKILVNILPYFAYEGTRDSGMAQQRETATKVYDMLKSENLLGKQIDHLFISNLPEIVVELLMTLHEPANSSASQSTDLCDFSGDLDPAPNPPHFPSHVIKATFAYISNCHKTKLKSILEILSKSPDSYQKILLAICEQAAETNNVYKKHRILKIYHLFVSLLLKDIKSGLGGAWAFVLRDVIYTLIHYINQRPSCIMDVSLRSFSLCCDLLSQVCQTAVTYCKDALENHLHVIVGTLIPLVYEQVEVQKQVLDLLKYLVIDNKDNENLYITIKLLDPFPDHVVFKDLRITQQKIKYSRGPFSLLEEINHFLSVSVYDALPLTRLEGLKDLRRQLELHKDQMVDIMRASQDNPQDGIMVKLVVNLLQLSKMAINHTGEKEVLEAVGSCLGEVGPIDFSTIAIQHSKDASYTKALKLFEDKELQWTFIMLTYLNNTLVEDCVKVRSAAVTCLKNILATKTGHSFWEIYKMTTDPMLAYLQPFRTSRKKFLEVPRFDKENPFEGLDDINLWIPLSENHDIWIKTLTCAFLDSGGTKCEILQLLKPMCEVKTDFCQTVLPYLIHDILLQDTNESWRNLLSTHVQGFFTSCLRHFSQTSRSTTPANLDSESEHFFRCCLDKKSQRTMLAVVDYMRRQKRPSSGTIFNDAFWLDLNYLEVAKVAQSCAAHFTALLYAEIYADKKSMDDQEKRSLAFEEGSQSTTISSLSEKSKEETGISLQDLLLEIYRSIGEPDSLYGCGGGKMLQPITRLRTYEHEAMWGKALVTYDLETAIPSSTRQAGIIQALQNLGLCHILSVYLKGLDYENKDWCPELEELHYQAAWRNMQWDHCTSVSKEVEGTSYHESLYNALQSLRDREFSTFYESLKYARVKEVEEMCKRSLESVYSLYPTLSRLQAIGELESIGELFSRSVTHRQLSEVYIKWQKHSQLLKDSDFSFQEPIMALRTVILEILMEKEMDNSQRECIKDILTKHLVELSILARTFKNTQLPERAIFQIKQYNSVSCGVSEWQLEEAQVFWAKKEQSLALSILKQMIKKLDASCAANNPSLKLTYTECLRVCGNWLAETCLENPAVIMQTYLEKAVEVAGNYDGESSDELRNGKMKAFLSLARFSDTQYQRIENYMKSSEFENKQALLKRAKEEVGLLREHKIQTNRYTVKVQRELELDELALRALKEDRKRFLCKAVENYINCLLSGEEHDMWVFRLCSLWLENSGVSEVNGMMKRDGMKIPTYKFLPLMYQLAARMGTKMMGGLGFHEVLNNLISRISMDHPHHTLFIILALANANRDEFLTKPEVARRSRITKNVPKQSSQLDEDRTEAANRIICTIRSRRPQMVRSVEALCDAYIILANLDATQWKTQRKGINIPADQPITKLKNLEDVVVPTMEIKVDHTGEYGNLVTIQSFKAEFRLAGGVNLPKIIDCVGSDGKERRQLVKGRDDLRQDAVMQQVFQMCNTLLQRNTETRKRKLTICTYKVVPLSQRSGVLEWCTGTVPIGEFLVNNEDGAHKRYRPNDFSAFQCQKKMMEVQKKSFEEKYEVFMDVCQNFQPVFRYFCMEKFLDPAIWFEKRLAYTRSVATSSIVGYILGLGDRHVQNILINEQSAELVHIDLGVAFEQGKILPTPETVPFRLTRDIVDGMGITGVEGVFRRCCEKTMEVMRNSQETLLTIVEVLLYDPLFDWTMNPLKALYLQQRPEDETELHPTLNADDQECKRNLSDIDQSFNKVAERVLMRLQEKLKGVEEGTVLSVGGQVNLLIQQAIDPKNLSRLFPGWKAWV

Consider `O=C(N[C@@H](C1CC1)C(F)(F)F)c1cc(-c2cnn3cc(-c4ccc(F)cc4)cnc23)cs1`, for which the values for the inhibition in assay [1] and in assay [2] were 7% and 5%, respectively.
Take `CNC(=O)c1ccccc1Oc1nc(Nc2cc(OC)c(OC)c(OC)c2)ncc1Br`: the fold change (FC) in [3] is 0; in [5], 0.03. The inhibition (as a rule, the share of the control response that was lost under treatment) in assay [4] was 0%; in [6] it was 0%; in [7], 17%.
For `CC(C)[C@H](NC(=O)c1cc(-c2cnn3cc(-c4ccc(OCCN5CCCCC5)cc4)cnc23)cs1)C(F)(F)F`, the fold change (FC) in [8] was found to be 0.07; in assay [9] it was 0.11; in assay [10] it was 0.
